High-throughput results from PubChem BioAssay.
Rows were chosen to be rich in hits. Some 1.9% of all compounds tested hit in one or more screens of this group.
Neddyl block = cullin neddylation inhibition; inhibition, % at 25 µM; TR-FRET cullin neddylation, biochemical; 360,000 compounds, 0.58% hits; P61081+Q13564; in the data active = inhibition above about 36%
procasp7 counter = counter-screen for procaspase-3 activators: activators of human procaspase-7 | recombinant procaspase-7, Ac-DEVD-pNA absorbance 405 nm; D23A/D198A/D206A triple mutant, cannot self-cleave; scale: DMSO 0, 5 µM enzyme 100 | P55210 | AID 463210 | activation, % at 8.5 µM | 330,000 compounds, 0.093% hits;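 active = percent activation above the screen-wide mean plus 3 SD, cut at about 25% in these data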
Target sequence (P55210 whole entry D23A/D198A/D206A): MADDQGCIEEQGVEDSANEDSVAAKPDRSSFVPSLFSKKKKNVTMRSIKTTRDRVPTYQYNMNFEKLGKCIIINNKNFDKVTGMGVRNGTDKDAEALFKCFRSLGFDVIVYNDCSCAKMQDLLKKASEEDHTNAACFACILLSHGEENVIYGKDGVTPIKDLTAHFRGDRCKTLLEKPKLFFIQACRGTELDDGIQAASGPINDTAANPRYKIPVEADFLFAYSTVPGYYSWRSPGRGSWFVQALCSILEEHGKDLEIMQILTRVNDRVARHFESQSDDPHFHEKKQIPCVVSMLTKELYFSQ
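System: Uncleavable procaspase-7 mutant enzyme; Amount: 2 µM procaspase-7 mutant as dispensed; Schedule: 1 h compound preincubation, 2 h substrate cleavage, 25 °C; Measured by: 405 nm absorbance of p-nitroaniline; Evaluation: percent activation from buffer-corrected 0–120 min absorbance change; Control set: low DMSO alone, high DMSO plus 5 µM PC-7.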
proCasp3 act = activators of human procaspase-3; 330,000 compounds, 0.11% hits; P42574; recombinant procaspase-3 D3A, Ac-DEVD-pNA absorbance 405 nm; activation, % at 8.5 µM; AID 463141;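 active = activation above the mean of all tested compounds plus 3 SD, cut at about 21% in these data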;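 note: 0% = DMSO alone and 100% = DMSO wells spiked with extra 5 µM PC-3 D3A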
Target sequence (P42574 whole entry D9A/D28A/D175A): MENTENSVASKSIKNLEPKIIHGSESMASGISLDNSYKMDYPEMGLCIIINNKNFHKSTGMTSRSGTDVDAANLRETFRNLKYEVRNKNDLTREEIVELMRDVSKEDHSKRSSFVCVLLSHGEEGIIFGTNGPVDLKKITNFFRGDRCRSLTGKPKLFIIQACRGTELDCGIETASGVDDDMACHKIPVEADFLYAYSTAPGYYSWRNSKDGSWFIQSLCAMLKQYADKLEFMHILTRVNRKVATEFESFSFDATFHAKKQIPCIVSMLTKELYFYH
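Assay system – Procaspase-3 D3A mutant, all three cleavage aspartates alanine · Controls – DMSO-only low control, 5 µM PC-3 D3A high control · Schedule – 1 h compound preincubation, 2 h substrate hydrolysis at 25 °C · Signal – 405 nm absorbance of p-nitroaniline, reads at 0 and 120 min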
FXN GAA850 act = activators of GAA850 frataxin (FXN) promoter | HEK293 lucGAA850 FXN promoter luciferase reporter, 24 h; percent of 10 µM SAHA response | 360,000 compounds, 0.56% hits | activation, % at 6 µM;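 active = activation above the average of all compounds screened plus 3 SD, cutoff fixed separately per campaign, cut at about 7.5% in these data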;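 note: 0% = DMSO wells and 100% = 10 µM SAHA wells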
Calb FLC = C. albicans growth modulation with fluconazole; C. albicans CaCi-2 + fluconazole, Alamar Blue growth, 48 h; growth inhibition, % (concentration not given with the values); 300,000 compounds, 0.57% hits;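 active = growth inhibition above about 58% in most replicates, limit read from the data, passing the limit was not always enough; inconclusive = exactly half the replicates above a set limit; inactive = most replicates below a set limit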;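 note: all wells also contain fluconazole at 8 µg/ml as a sub-toxic cotreatment; 0% = median of DMSO wells and 100% = median of geldanamycin control wells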
HIF activator = HIF pathway transcriptional activation | U2OS HRE-luciferase reporter, luminescence; normalized: DMSO 0%, desferrioxamine 100% | activation, % at 7.5 µM (by protocol) | 300,000 compounds, 0.32% hits;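 active = mean activation of at least 10% of the iron chelator positive control signal, with at least half of replicates also reaching 10%; inconclusive = mean and replicate majority disagree about reaching 10%; inactive = mean and most replicates under 10%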
GAA30 FXN cntr = GAA30 FXN promoter activation counter-screen; shares compounds with FXN GAA850 act; 1,900 compounds, 66% hits; activation, % at 6 µM; HEK293 lucGAA30 FXN promoter luciferase, 24 h; DMSO = 0%, 5 µM ipriflavone = 100%;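 active = mean activation above the mean of solvent-only control wells plus 3 SD, cut at about 22% in these data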;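 note: counterscreen of GAA850 promoter hits where activity marks nonselective or luminescence artifacts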
FXN GAA850 conf = GAA850 FXN promoter activation confirmation. 1,900 compounds, 86% hits. activation, % at 6 µM. shares compounds with FXN GAA850 act. HEK293 lucGAA850 FXN promoter luciferase reporter, 24 h; 100% = activation by SAHA;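 active = mean activation above a set limit taken from the primary screen, cut at about 8% in these data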;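 note: 0% = DMSO wells and 100% = 10 µM SAHA wells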
* marks the source's active call; other numbers are inactive results; ? = inconclusive; . = no result shown.

SMILES | Neddyl block | procasp7 counter | proCasp3 act | FXN GAA850 act | Calb FLC | HIF activator | GAA30 FXN cntr | FXN GAA850 conf
CCOC(=O)Cc1csc(NC(=O)NC2(C(F)(F)F)Oc3ccc(Cl)cc3O2)n1 (stereo not drawn) | -8.1 | -2.4 | -7.2 | 8.5* | -2.3 | 3.2 | 44.0* | 17.2*
C[C@H](CO)N1C[C@H](C)[C@@H](CN(C)C(=O)c2ccc3c(c2)OCO3)Oc2cc(/C=C/c3ccccc3)ccc2S1(=O)=O | . | . | . | -7.4 | . | . | . | .
Cc1nn2c(nc(N3CCCCC3)c3ccccc32)c1C=O | . | 5.5 | 0.7 | 9.5* | 32.6 | -0.9 | -2.8 | 12.0*
O=C(NCC1CC1)c1csc([C@@H]2O[C@H](CO)[C@H](O)[C@H](O)[C@H]2O)n1 | 2.6 | . | . | 1.5 | . | . | . | .
C[C@H]1c2cccc(O)c2C(=O)C2C(=O)C3(O)C(=O)C(C(N)=O)C(=O)[C@@H](N(C)C)[C@@H]3[C@@H](O)[C@@H]21 (stereo partly drawn) | 14.4 | -2.5 | 7.4 | 14.2* | . | . | 41.2* | 12.7*
Cc1cccc(C)c1NC(=O)C1(C)CSCC(=O)N1CCC(C)C (stereo not drawn) | 0.5 | . | . | . | . | . | . | .
CCOC(=O)c1cc(OC(=O)Cc2ccc(OC)c(S(=O)(=O)N3CCOCC3)c2)cc(C(=O)OCC)c1 | -1.0 | . | . | 1.6 | . | . | . | .
CCOC(=O)C/C(=N\Nc1ncnc2ccccc12)c1ccccc1 | 3.5 | -13.4 | -40.5 | 8.3* | 2.4 | 3.0 | 83.8* | 35.4*
N#CC1=C(N)Oc2cc3ccccc3cc2C1c1cccnc1 (stereo not drawn) | -12.2 | -0.5 | -3.4 | -2.8 | 4.0 | 1.3 | . | .
CCOC(=O)c1c(NC(=O)CSc2nnc(-c3c[nH]c4ccccc34)n2CCOC)sc2c1CCCCC2 | -0.5 | 2.8 | -1.5 | 17.4* | -1.4 | 0.4 | 4.6 | 8.2*
Cc1cc(C)nc(SC2c3cccc4cccc(c34)C2NS(=O)(=O)c2ccccc2)n1 (stereo not drawn) | -3.0 | -3.2 | 1.8 | 8.6* | 10.8 | 0.1 | 15.0 | 14.2*
CSC(=S)NN=C(C)c1cccc(C)n1 | -5.1 | . | . | 16.4* | . | . | -115.2 | -33.7
COc1ccc(C(=O)/C=C/c2ccccc2OC)c(OC(=O)c2ccc([N+](=O)[O-])cc2)c1 | -12.9 | 5.8 | -5.2 | 3.6 | -5.4 | 3.1 | . | .
COc1ccc2[nH]c3c(C)c4ccncc4c(C)c3c2c1 | 41.8* | -2.7 | -4.1 | 12.1* | 104.5* | -1.9 | -25.2 | 64.0*
Cc1ccc(-c2c(C(=O)N3CCOCC3)oc(=O)c3ccccc23)cc1 | 3.7 | 3.2 | 0.3 | -1.7 | -3.4 | -0.1 | . | .
CCCc1ccc(C(O)c2ncc(-c3ccc(OC)cc3)[nH]2)cc1 (stereo not drawn) | 16.2 | . | . | 0.0 | . | . | . | .
Cc1cc(=O)oc2c(C)c(OC(C)C(=O)NCCN3CCOCC3)ccc12 (stereo not drawn) | 24.8 | 15.0 | 1.1 | -0.4 | -4.7 | 0.6 | . | .
CCOC1=C2[C@@H](CN(S(=O)(=O)c3ccc(C)cc3)[C@H]2c2ccccc2Cl)[C@H]2C(=O)N(C)C(=O)[C@H]2C1 | 5.9 | . | . | . | . | . | . | .
O=C(Nc1cccc(Cl)c1)c1ccccc1 | -13.1 | 0.4 | 0.9 | 7.7* | . | . | 75.9* | 20.1*
CCc1ccc(OCc2ccc(C(=O)OC)o2)cc1 | -0.9 | -5.0 | 3.5 | 7.6* | 1.9 | 7.2 | 78.0* | 27.7*
CS(=O)(=O)N(CC(=O)N/N=C/c1cc2c(cc1Br)OCO2)c1ccccc1Br | -19.6 | 0.3 | 0.7 | 2.5 | 2.5 | -0.4 | . | .
Cc1cccc(C(=O)Nc2ccc(C(=O)/C=C/c3ccncc3)cc2)c1 | -26.8 | -3.4 | 1.4 | 16.6* | -4.1 | 3.7 | 15.9 | 27.3*
CCNC(=O)C1CCCN(C(=O)c2cccc(C#N)c2)CC1 (stereo not drawn) | 2.2 | . | . | 1.4 | . | . | . | .
NC[C@H](O)c1ccc(O)c(O)c1 | -7.6 | -29.4 | -13.0 | 7.6* | . | . | 12.0 | 6.0
Cc1ccc([C@H]2C[C@@H](O)[C@H](n3cc(-c4ccc(F)cc4)nn3)CN2C(=O)c2cccs2)cc1 | -3.2 | . | . | -0.4 | . | . | . | .
SMILES | Neddyl block | procasp7 counter | proCasp3 act | FXN GAA850 act | Calb FLC | HIF activator | GAA30 FXN cntr | FXN GAA850 conf
Cc1ccc(CCN2C(=O)CCC2(C)C(=O)NC2CCCC2)cc1 (stereo not drawn) | 1.3 | 1.3 | 3.9 | 15.4* | . | . | 19.5 | 5.2
N#Cc1ccccc1OCC(=O)Nc1cc(S(=O)(=O)N2CCCCC2)ccc1N1CCOCC1 | -19.3 | . | . | 2.0 | . | . | . | .
O=S(=O)(Nc1ccc(N2CCCCC2)cc1)c1cccc2cccnc12 | -3.0 | -2.5 | -1.1 | 8.0* | -2.1 | -0.2 | 19.5 | 6.7
Cc1sc2ncnc(N/N=C/c3cccc(O)c3)c2c1C | -12.3 | -9.3 | -9.0 | 3.8 | 5.2 | . | . | .
COc1ccccc1C(=O)NC(C)c1ccccc1 (stereo not drawn) | -6.6 | -11.6 | -4.2 | -1.6 | -2.0 | 0.0 | . | .
Cc1cc(Nc2ccc(Cl)cc2)nc(NCc2ccccc2)n1 | . | 2.8 | -4.4 | 14.4* | ? | -3.1 | 17.1 | 10.3*
CC(C)(C)c1ccc(OCc2ccc(C(=O)N3CCOCC3)o2)cc1 | 8.6 | -3.3 | -3.9 | 8.4* | 9.1 | 0.8 | 51.9* | 24.0*
CCOC(=O)NC(=O)CSc1nc(C)cc(C)c1C#N | 6.1 | 0.1 | -3.7 | 8.2* | 1.3 | -0.2 | 102.8* | 29.9*
O=C(Oc1cccc2cccnc12)c1cccc([N+](=O)[O-])c1 | -6.0 | 6.2 | 2.8 | 1.7 | -3.5 | 0.2 | . | .
COc1ccc2c(c1)Cc1sc(NC(=O)c3ccco3)nc1-2 | -23.7 | -8.1 | -11.5 | 4.2 | -3.8 | 2.0 | . | .
CC(=O)Nc1ccc(N/C=C/C(=O)c2ccc(C)o2)cc1 | -9.1 | -1.2 | 0.8 | 8.9* | 43.0 | -0.1 | 94.8* | 30.3*
CCN(CC)S(=O)(=O)c1ccc(N2CCCC2)c(NC(=O)Cc2cc(OC)c(OC)c(OC)c2)c1 | 12.3 | -1.2 | 3.5 | 8.4* | -2.2 | -0.2 | 31.8* | 8.4*
Cc1ccnc(NC(=O)Cc2ccc(-c3ccccc3)cc2)c1 | -4.6 | -4.3 | -10.9 | 7.9* | -2.9 | 0.9 | 100.8* | 46.2*
Brc1ccccc1OCCCn1cnc2ccccc21 | -5.5 | 4.3 | -2.9 | 8.7* | 10.1 | 4.6 | 101.3* | 36.2*
CCN(CC(O)c1cccc(O)c1)C(=O)C12CC3CC(CC(C3)C1)C2 (stereo not drawn) | 6.4 | -1.3 | -10.8 | 18.9* | 1.5 | 0.8 | 32.5* | 22.6*
CCN(CC)C(=O)C1=C(C)N(CCCOC)C(=O)C(CC(=O)NCc2cccs2)C1 (stereo not drawn) | 7.1 | . | . | 1.0 | . | . | . | .
C=C1CC(Cn2cc(Br)c(=O)[nH]c2=O)(c2ccc(-c3ccccc3)cc2)OC1=O (stereo not drawn) | 0.7 | . | . | 10.7* | . | . | -62.4 | 52.2*
